# Experimental data gathered from unrelated publications.
# Protocols differ between the studies behind these lines.
# Target: Serine/threonine-protein kinase Nek6 (NEK6, Homo sapiens, UniProt Q9HC98)
Compound,assay,setting,endpoint,result
COc1cc2ncnc(Nc3ccc(Oc4ccccc4)c(C)c3C)c2cc1OC,"enzyme activity, inhibitor",1 µM,inhibition,8%
CN(c1ncccc1CNc1nc(Nc2ccc3c(c2)CC(=O)N3)ncc1C(F)(F)F)S(C)(=O)=O,"enzyme activity, inhibitor",1 µM,inhibition,11.8%
O=C1Nc2ccc(Cl)cc2C1=Cc1cc(Cl)c(O)c(Cl)c1,cell-free assay,0.5 µM,remaining signal,104%
CCCS(=O)(=O)Nc1ccc(F)c(C(=O)c2c[nH]c3ncc(-c4ccc(Cl)cc4)cc23)c1F,"enzyme activity, inhibitor",1 µM,inhibition,< 10%
C[C@H](NC(=O)c1cnc2n1[C@](C)(Cc1ccc(C#N)cc1)C(=O)N2c1cc(Cl)c(F)c(Cl)c1)C(=O)NC1(c2ccccn2)CC1,"cell-free assay, competition with immobilised ligand",1 µM,remaining binding,100%
N#CCCc1ccc2c(c1)-c1[nH]c3ccc([N+](=O)[O-])cc3c1CC(=O)N2,cell-free assay,0.5 µM,remaining signal,101%
Cc1cc(NC(=O)c2cccc3cc(-c4cccc5[nH]nc(N)c45)ccc23)ccc1F,"enzyme activity, inhibitor",0.1 µM,activity vs control,99%
Cc1cc(-n2nc(Cc3cc(F)cc(C(F)(F)F)c3)nc2C)ccc1C(N)=O,"cell-free assay, competition with immobilised ligand",1 µM,remaining binding,95%
COc1cc(/C=C/C(=O)CC(=O)/C=C/c2ccc(O)c(OC)c2)ccc1O,"enzyme activity, inhibitor",1 µM,activity vs control,97%
CC(C)CC(=O)N1CCc2nc(-c3ccc(Br)cc3)nc(N(C)Cc3ccccc3)c2C1,"cell-free assay, competition with immobilised ligand",0.1 µM,remaining binding,100%
CNC(=O)c1cc(Oc2ccc(NC(=O)Nc3ccc(Cl)c(C(F)(F)F)c3)cc2)ccn1,"enzyme activity, inhibitor",0.3 µM,inhibition,-13%
C[C@H](c1ccnc(Nc2nc3ccc(-c4cc(N(C)C)ncn4)cc3[nH]2)c1)N1CCN(C(=O)CC(F)(F)F)CC1,"cell-free assay, competition with immobilised ligand",0.1 µM,remaining binding,83%
CCN(CC)CCNC(=O)c1c(C)[nH]c(/C=C2\C(=O)Nc3ccc(F)cc32)c1C,"enzyme activity, inhibitor",0.3 µM,inhibition,-14%
FC(F)(F)Oc1cccc(-c2cnc3ccc(-c4ccncc4)nn23)c1,"enzyme activity, inhibitor, radiometric",1 µM,activity vs control,92%
